High-throughput results: PubChem, several laboratories
Cl transport mod = KCC2 cotransporter modulators, thallium flux, primary screen, cell-based, HEK293 KCC2, FluoZin-2 fluorescence, MLSMR; Solute carrier family 12 member 5 (Homo sapiens), Q9H2X9; KCC2 cells, thallium flux FluoZin-2 fluorescence; B-score of Tl+ flux slope (higher = more flux/activation; lower = inhibition) at 10 µM; 190,000 tested, 2.2% active; AID 1456, 2008;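 active = thallium flux slope and its plate-corrected score both differing from the plate sample mean at a set confidence after two filtering rounds, in either direction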;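 also: slope of fluorescence scaled to starting intensity during 10 to 20 s after thallium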
KCNQ1 pot = potentiators or activators of KCNQ1 channel, primary screen, cell-based, thallium flux, high-throughput | Potassium voltage-gated channel subfamily KQT member 1 (Homo sapiens), P51787 | CHO-K1 KCNQ1, thallium flux FluxOR fluorescence; active compounds read high | B-score at 10 µM | 310,000 tested, 0.35% active | AID 2648, 2010;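 active = fluorescence ratio B-score, a plate-corrected score, at least three library SD, with initial intensity B-score within 5 SD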
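Assay system: CHO-K1 cells stably expressing KCNQ1; Medium: assay buffer with matched DMSO; Also added: K+/Tl+ depolarizing stimulus; Dosing: single dose; Timing: dye 90 min, compound 20 min, room temperature; Measured by: kinetic FluxOR thallium fluorescence, 10-s 1-Hz baseline, 110-s post-stimulus read; Read-out: peak-minus-minimum fluorescence over initial fluorescence, negative-control normalized, B-scored.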
KCNQ1 inh = inhibitors of human KCNQ1 channel, primary screen, cell-based, thallium flux, high-throughput | CHO-K1 KCNQ1, FluxOR thallium flux fluorescence; active compounds read high | B-score at 10 µM | 310,000 tested, 1.3% active | AID 2642, 2010;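 active = compounds whose thallium flux B-score, printed positive for inhibition, exceeds three library SD while starting fluorescence stays within three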;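 also: channel opened by potassium depolarization with thallium stimulus after 20 min compound exposure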
AI-2 QS mod = Vibrio harveyi AI-2 quorum sensing modulators, primary screen, JMH597 strain, luminescence/OD600 ratio; Vibrio harveyi JMH597 AI-2 luminescence/OD600 ratio, 9 h; active compounds read low; strain lacks LuxN and CqsS sensors; 0 = neutral-control median; activity change, % at 7.5 µM; 300,000 tested, 0.4% active; in the data active = activity change below about -75%, passing the limit was not always enough; inconclusive = no clear call, values can overlap the other calls;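 also: luminescence divided by OD600 gain over 9 h not by final OD600 alone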
Mot1-301 SUMO = yeast Mot1-301 growth rescue at high temperature, primary screen, SUMOylation pathway inhibitor project, S. cerevisiae, ATP luminescence, 38.5C; AID 2716, 2010; S. cerevisiae Mot1-301 growth rescue; percent above DMSO median, 100 means doubled; growth rescue, % at 18.8 µM; 320,000 tested, 1% active;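 active = every valid replicate shows activation above 250% relative to neutral control wells; inactive = the rest, any valid replicate at or below 250%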
hERG rescue = hERG rescue from dofetilide block, primary screen, cell-based, CHO-hERG, FluxOR thallium flux, dofetilide IC70 | Voltage-gated inwardly rectifying potassium channel KCNH2 (Homo sapiens), Q12809 | dofetilide IC70 present | activation (rescue from dofetilide block), less the hit threshold, % at 10 µM | 310,000 tested, 0.51% active | AID 1511, 2009;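 active = activation above the mean of controls blocked by dofetilide plus 5 SD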;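 also: thallium influx through hERG after potassium depolarization seen as dye fluorescence rise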
KCC2 sec1 = KCC2 modulators in sodium-free buffer, confirmation, cell-based, HEK293 KCC2, thallium flux, secondary assay; shares compounds with Cl transport mod; FluoZin2 fluorescence; active compounds read high; normalised thallium flux (F/F0 slope) at 10 µM; 3,700 tested, 15% active;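 active = thallium flux slope above the same plate's solvent-only control mean plus 3 SD; inconclusive = the two replicate wells disagree; inactive = no significant difference from solvent-only control wells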
KCC2 bumet counter = thallium flux persisting under bumetanide in KCC2 cells, confirmation, counter-screen for KCC2 modulator project, cell-based, HEK293 KCC2, FluoZin2, secondary assay 3; shares compounds with Cl transport mod; normalized thallium flux at 10 µM; 3,700 tested, 49% active; HEK293-KCC2 + bumetanide/ouabain; active compounds read high;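 active = thallium entry rate above the same plate's blocked-transporter control wells by more than 3 SD; inconclusive = the two repeat wells disagree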;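 also: raw slope of fluorescence over initial fluorescence between 10 and 20 s after thallium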
KCC2 sec2 = KCC2 modulators without ouabain present, confirmation, cell-based, HEK293 KCC2, thallium flux, FluoZin2, secondary assay 2 | shares compounds with Cl transport mod | thallium flux FluoZin2 fluorescence; actives lie on both sides; F/F0 rise rate, 10–20 s post-thallium | normalized thallium flux at 10 µM | 3,700 tested, 23% active;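 active = thallium flux slope more than 3 SD above or below the plate's solvent-only control mean, mostly below; inconclusive = the two repeat wells disagreed; inactive = no significant shift from solvent-only controls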
HEK counter1 = thallium flux modulation in parental HEK cells, confirmation, counter-screen for KCC2 modulator project, cell-based, counterscreen 1; AID 1716, 2009; 3,700 tested, 46% active; shares compounds with Cl transport mod; thallium flux rate (normalised fluorescence) at 10 µM; HEK293 parental cells, thallium flux FluoZin2, ouabain; baseline-ratio fluorescence slope, 10–20 s after thallium;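 active = thallium flux rate significantly above the same plate's solvent-only control wells, beyond their mean plus 3 SD; inconclusive = the two replicate wells gave conflicting results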
KCC2 ouabain = KCC2 inhibitors and activators, ouabain retest, confirmation, HEK-KCC2 cells | 3,700 tested, 48% active | raw Tl+ flux slope (below DMSO = inhibition, above = activation) at 10 µM | HEK293-KCC2, thallium flux FluoZin2 fluorescence; bidirectional: low = inhibitor, high = activator | shares compounds with Cl transport mod;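 active = thallium flux slope beyond 3 SD from same-plate DMSO control mean in most replicates, usually higher, sometimes lower; inconclusive = repeat tests gave conflicting results; inactive = no significant difference from controls in most replicates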;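 also: slope of initial-normalized fluorescence between seconds 10 and 20 after thallium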
HEK293 Tl flux2 = native HEK Tl+ uptake effects, second counter-screen – HEK cells, counterscreen 2, counter-screen for KCC2 modulator project, confirmation; thallium flux slope at 10 µM; 3,700 tested, 33% active; HEK293 parental, thallium flux FluoZin-2 fluorescence slope; shares compounds with Cl transport mod;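 active = thallium flux slope above the same plate's solvent-control mean plus 3 SD in both duplicate wells; inconclusive = duplicate wells that disagreed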;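 also: run without ouabain in cells lacking the KCC2 cotransporter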
Of the large screens only hits and unclear results are named; the others gave an inactive call (follow-up assays come after a bar, where shown). Rows were chosen to be rich in hits. Some 4.2% of all compounds tested hit in one or more screens of this group.

O=C(NCCc1ccccc1)c1noc2c1CCCCC2	none (no result: Cl transport mod) | KCC2 sec1 inactive | KCC2 bumet counter inactive | KCC2 sec2 inconclusive | HEK counter1 inactive | KCC2 ouabain 0.019 | HEK293 Tl flux2 inactive
Cc1ccc(C(=O)NCc2ccccn2)cc1NC1=NC2CS(=O)(=O)CC2S1 (configuration not stated)	none (no result: Cl transport mod)
NS(=O)(=O)c1ccc2c(c1)C1C=CCC1C(C1CC=CCC1)N2 (configuration not stated)	Cl transport mod 4.7 (no result: Mot1-301 SUMO) | KCC2 sec1 inactive | KCC2 bumet counter inactive | KCC2 sec2 inactive | HEK counter1 inactive | KCC2 ouabain inactive | HEK293 Tl flux2 inactive
Cc1cc(C)cc(NC(=O)c2oc3ccccc3c2COc2ccccc2)c1	Cl transport mod -4.75 | KCC2 sec1 inactive | KCC2 bumet counter inactive | KCC2 sec2 inactive | HEK counter1 inactive | KCC2 ouabain inactive | HEK293 Tl flux2 inactive
c1ccc2c(c1)nc(N1CCCCC1)c1ccccc12	none
CCCCOc1ccccc1C1NC(=O)CCC1[N+](=O)[O-] (configuration not stated)	none (no result: Cl transport mod)
CCOc1ncccc1C(=O)OCCCC(=O)c1ccc(Br)cc1	none (no result: Cl transport mod, KCNQ1 pot, KCNQ1 inh, AI-2 QS mod, hERG rescue)
O=C(CCCn1c(=O)[nH]c2cc(Cl)ccc2c1=O)NCC1CCCO1 (configuration not stated)	Cl transport mod 8.55 | KCC2 sec1 inactive | KCC2 bumet counter inactive | KCC2 sec2 inactive | HEK counter1 inactive | KCC2 ouabain inactive | HEK293 Tl flux2 inconclusive
O=C(Nc1ccc2oc(-c3ccccc3)nc2c1)c1ccc2c(c1)OCCO2	Cl transport mod -2.99 | KCC2 sec1 inactive | KCC2 bumet counter inactive | KCC2 sec2 inactive | HEK counter1 inactive | KCC2 ouabain 0.0348 | HEK293 Tl flux2 inconclusive
CCc1[nH]nc2c1C(c1ccsc1)C(C#N)=C(N)O2 (configuration not stated)	none
CCCOc1ccc(NC2=CC(=O)CC(C)(C)C2)cc1	none (no result: Cl transport mod) | KCC2 sec1 inactive | KCC2 bumet counter inactive | KCC2 sec2 inactive | HEK counter1 inactive | KCC2 ouabain inactive | HEK293 Tl flux2 inactive
CC(C)CN(C(=O)C1CSC2(C)CCC(=O)N12)c1c(N)n(Cc2ccccc2)c(=O)[nH]c1=O (configuration not stated)	none (no result: Cl transport mod)
CCOc1cc(Br)ccc1S(=O)(=O)NCc1ccccc1	none (no result: Cl transport mod) | KCC2 sec1 inactive | KCC2 bumet counter inactive | KCC2 sec2 0.024 | HEK counter1 inactive | KCC2 ouabain 0.016 | HEK293 Tl flux2 inactive
CCOc1ccc(-c2c(C(=O)N/N=C/C3CC=CCC3)nnn2-c2nonc2N)cc1 (configuration not stated)	none (no result: Cl transport mod)
O=C(COC(=O)c1cccnc1Cl)Nc1nc(-c2ccccc2)cs1	Cl transport mod -5.3 | KCC2 sec1 0.0056 | KCC2 bumet counter inactive | KCC2 sec2 inactive | HEK counter1 inactive | KCC2 ouabain 0.041 | HEK293 Tl flux2 inactive
Cc1ccc(NC(=S)NNC(=S)Nc2cccc(C(F)(F)F)c2)cc1	none (no result: Cl transport mod)
CCc1cccc(C)c1NC(=S)N(CCCN1CCOCC1)Cc1cccnc1	none
COc1cccc2cc(C(=O)c3ccc([N+](=O)[O-])cc3)oc12	none
COc1cc(-c2noc(CCCC(=O)NC3CCCCC3)n2)cc(OC)c1OC	none (no result: Cl transport mod, Mot1-301 SUMO)
Cc1ccccc1Nc1nnc(SCc2cc(=O)n3ccsc3n2)s1	Cl transport mod -4.9 | KCC2 sec1 inactive | KCC2 bumet counter inactive | KCC2 sec2 inactive | HEK counter1 inactive | KCC2 ouabain inconclusive | HEK293 Tl flux2 inactive
Cc1ccc2c(c1)C1CN(C)CCC1N2S(=O)(=O)c1ccccc1F (configuration not stated)	none (no result: Cl transport mod, KCNQ1 pot, KCNQ1 inh, AI-2 QS mod, hERG rescue)
CC1Cc2ccccc2N1C(=O)CCn1c(=O)sc2ccccc21 (configuration not stated)	Cl transport mod -1.7 | KCC2 sec1 0.00407 | KCC2 bumet counter 0.00325 | KCC2 sec2 0.0213 | HEK counter1 inconclusive | KCC2 ouabain 0.0127 | HEK293 Tl flux2 inconclusive
O=C(CSc1ccccc1C(=O)NCc1ccccc1)NC12CC3CC(CC(C3)C1)C2	Cl transport mod -3.61 | KCC2 sec1 inconclusive | KCC2 bumet counter inconclusive | KCC2 sec2 0.0216 | HEK counter1 inactive | KCC2 ouabain inconclusive | HEK293 Tl flux2 inactive
Cc1nn(C)c(C)c1S(=O)(=O)N(CC(=O)N1CCc2ccccc2C1)c1ccc(C(C)C)cc1	none (no result: Cl transport mod) | KCC2 sec1 inconclusive | KCC2 bumet counter inactive | KCC2 sec2 0.025 | HEK counter1 inconclusive | KCC2 ouabain 0.014 | HEK293 Tl flux2 inactive
CCC(=O)Nc1nc(-c2ccccc2)ns1	Cl transport mod 2.47 | KCC2 sec1 inactive | KCC2 bumet counter inactive | KCC2 sec2 inactive | HEK counter1 inactive | KCC2 ouabain inactive | HEK293 Tl flux2 inactive
